ChEMBL document CHEMBL3792373, “Anti-methicillin resistant Staphylococcus aureus activity, synergism with oxacillin and molecular docking studies of metronidazole-triazole hybrids” (Eur J Med Chem, 2016)
≈ marks a conversion by molar mass, not a printed value.

Legend:
Format in all cases: functional
[1] = test system: Staphylococcus aureus; assay: Bactericidal activity against methicillin-resistant Staphylococcus aureus isolate 1a assessed as reduction in colony counts at 32 ug/ml after 8 hrs by pour plate method in presence of oxacillin (1:1) (reference value: 8.30 +/- 0.442 log10CFU/ml)
[2] = test system: Staphylococcus aureus; assay: Antimicrobial activity against methicillin-resistant Staphylococcus aureus isolate 16a after 24 hrs by agar plate dilution method in presence of oxacillin (1:1)
In short: (§1)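 Test compound and oxacillin mixed 1:1, each at 32 µg/mL in the mixture, then serially diluted into agar plates. Clinical MRSA isolates at McFarland 0.5 in water were spotted onto the plates and incubated 24 h at 37 °C. Growth was read as white spots. NCTC 6571 S. aureus served as the dilution-series control.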

[3] = test system: Staphylococcus aureus; assay: Antimicrobial activity against methicillin-resistant Staphylococcus aureus isolate 1a after 24 hrs by agar plate dilution method
In short: (§2)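 Clinical MRSA isolates from axilla/nasal swabs, identified by mannitol salt agar, Gram stain and coagulase test. Agar plate dilution with compound series 0.03–128 µg/mL. Inoculum suspended in water to McFarland 0.5. Incubation 24 h at 37 °C. MIC read as the lowest level without white growth spots. Dilution series quality-controlled with S. aureus NCTC 6571.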

[4] = test system: Staphylococcus aureus; assay: Antimicrobial activity against methicillin-resistant Staphylococcus aureus isolate 17a after 24 hrs by agar plate dilution method; in short: as §2
[5] = test system: Staphylococcus aureus; assay: Antimicrobial activity against methicillin-resistant Staphylococcus aureus isolate 3a after 24 hrs by agar plate dilution method; in short: as §2
[6] = test system: Staphylococcus aureus; assay: Bactericidal activity against methicillin-resistant Staphylococcus aureus isolate 1a assessed as reduction in colony counts at 32 ug/ml after 16 hrs by pour plate method (reference value: 12.50 +/- 0.291 log10CFU/ml)
[7] = test system: Staphylococcus aureus; assay: Antimicrobial activity against methicillin-resistant Staphylococcus aureus isolate 2a after 24 hrs by agar plate dilution method in presence of oxacillin (1:1); in short: as §1
[8] = test system: Staphylococcus aureus; assay: Antimicrobial activity against methicillin-resistant Staphylococcus aureus isolate 30a after 24 hrs by agar plate dilution method; in short: as §2
[9] = test system: Staphylococcus aureus; assay: Antimicrobial activity against methicillin-resistant Staphylococcus aureus isolate 23a after 24 hrs by agar plate dilution method in presence of oxacillin (1:1); in short: as §1
[10] = test system: Staphylococcus aureus; assay: Antimicrobial activity against methicillin-resistant Staphylococcus aureus isolate 7a after 24 hrs by agar plate dilution method in presence of oxacillin (1:1)
In short: (§3)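 Clinical MRSA isolates, from axilla/nasal swabs and identified by mannitol salt agar, Gram stain and coagulase test. […] Inoculum adjusted to McFarland 0.5 in water. Plates incubated 24 h at 37 °C and scored for growth spots. Dilution series quality-controlled with S. aureus NCTC 6571. Combination lines used a 1:1 mixture with oxacillin.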

[11] = test system: Staphylococcus aureus; assay: Antimicrobial activity against methicillin-resistant Staphylococcus aureus isolate 8a after 24 hrs by agar plate dilution method; in short: as §3
[12] = test system: Staphylococcus aureus; assay: Antimicrobial activity against methicillin-resistant Staphylococcus aureus isolate 3a after 24 hrs by agar plate dilution method in presence of oxacillin (1:1); in short: as §1
[13] = test system: Staphylococcus aureus; assay: Antimicrobial activity against methicillin-resistant Staphylococcus aureus isolate 24a after 24 hrs by agar plate dilution method in presence of oxacillin (1:1); in short: as §1
[14] = test system: Staphylococcus aureus; assay: Antimicrobial activity against methicillin-resistant Staphylococcus aureus isolate 29a after 24 hrs by agar plate dilution method in presence of oxacillin (1:1); in short: as §1
[15] = test system: Staphylococcus aureus; assay: Antimicrobial activity against methicillin-resistant Staphylococcus aureus isolate 13a after 24 hrs by agar plate dilution method in presence of oxacillin (1:1); in short: as §1
[16] = test system: Staphylococcus aureus; assay: Antimicrobial activity against methicillin-resistant Staphylococcus aureus isolate 12a after 24 hrs by agar plate dilution method; in short: as §2
[17] = test system: Staphylococcus aureus; assay: Antimicrobial activity against methicillin-resistant Staphylococcus aureus isolate 18a after 24 hrs by agar plate dilution method in presence of oxacillin (1:1); in short: as §1
[18] = test system: Staphylococcus aureus; assay: Antimicrobial activity against methicillin-resistant Staphylococcus aureus isolate 13a after 24 hrs by agar plate dilution method; in short: as §2
[19] = test system: Staphylococcus aureus; assay: Antimicrobial activity against methicillin-resistant Staphylococcus aureus isolate 24a after 24 hrs by agar plate dilution method; in short: as §2
[20] = test system: Staphylococcus aureus; assay: Bactericidal activity against methicillin-resistant Staphylococcus aureus isolate 1a assessed as reduction in colony counts at 32 ug/ml after 4 hrs by pour plate method in presence of oxacillin (1:1) (reference value: 6.14 +/- 0.456 log10CFU/ml)
[21] = test system: Staphylococcus aureus; assay: Antimicrobial activity against methicillin-resistant Staphylococcus aureus isolate 27a after 24 hrs by agar plate dilution method in presence of oxacillin (1:1); in short: as §1
[22] = test system: Staphylococcus aureus; assay: Antimicrobial activity against methicillin-resistant Staphylococcus aureus isolate 11a after 24 hrs by agar plate dilution method; in short: as §2
[23] = test system: Staphylococcus aureus; assay: Antimicrobial activity against methicillin-resistant Staphylococcus aureus isolate 22a after 24 hrs by agar plate dilution method; in short: as §2
[24] = test system: Staphylococcus aureus; assay: Antimicrobial activity against methicillin-resistant Staphylococcus aureus isolate 5a after 24 hrs by agar plate dilution method in presence of oxacillin (1:1); in short: as §3
[25] = test system: Staphylococcus aureus; assay: Antimicrobial activity against methicillin-resistant Staphylococcus aureus isolate 4a after 24 hrs by agar plate dilution method; in short: as §2
[26] = test system: Staphylococcus aureus; assay: Antimicrobial activity against methicillin-resistant Staphylococcus aureus isolate 6a after 24 hrs by agar plate dilution method in presence of oxacillin (1:1); in short: as §3
[27] = test system: Staphylococcus aureus; assay: Antimicrobial activity against methicillin-resistant Staphylococcus aureus isolate 30a after 24 hrs by agar plate dilution method in presence of oxacillin (1:1); in short: as §1
[28] = test system: Staphylococcus aureus; assay: Antimicrobial activity against methicillin-resistant Staphylococcus aureus isolate 1a after 24 hrs by agar plate dilution method in presence of oxacillin (1:1); in short: as §1
[29] = test system: Staphylococcus aureus; assay: Antimicrobial activity against methicillin-resistant Staphylococcus aureus isolate 16a after 24 hrs by agar plate dilution method; in short: as §2
[30] = test system: Staphylococcus aureus; assay: Antimicrobial activity against methicillin-resistant Staphylococcus aureus isolate 14a after 24 hrs by agar plate dilution method; in short: as §2
[31] = test system: Staphylococcus aureus; assay: Antimicrobial activity against methicillin-resistant Staphylococcus aureus isolate 12a after 24 hrs by agar plate dilution method in presence of oxacillin (1:1); in short: as §1
[32] = test system: Staphylococcus aureus; assay: Antimicrobial activity against methicillin-resistant Staphylococcus aureus isolate 22a after 24 hrs by agar plate dilution method in presence of oxacillin (1:1); in short: as §1
[33] = test system: Staphylococcus aureus; assay: Antimicrobial activity against methicillin-resistant Staphylococcus aureus isolate 28a after 24 hrs by agar plate dilution method in presence of oxacillin (1:1); in short: as §1
[34] = test system: Staphylococcus aureus; assay: Antimicrobial activity against methicillin-resistant Staphylococcus aureus isolate 27a after 24 hrs by agar plate dilution method; in short: as §2
[35] = test system: Staphylococcus aureus; assay: Bactericidal activity against methicillin-resistant Staphylococcus aureus isolate 1a assessed as reduction in colony counts at 32 ug/ml after 16 hrs by pour plate method in presence of oxacillin (1:1) (reference value: 12.50 +/- 0.291 log10CFU/ml)
[36] = test system: Staphylococcus aureus; assay: Antimicrobial activity against methicillin-resistant Staphylococcus aureus isolate 15a after 24 hrs by agar plate dilution method; in short: as §2
[37] = test system: Staphylococcus aureus; assay: Antimicrobial activity against methicillin-resistant Staphylococcus aureus isolate 23a after 24 hrs by agar plate dilution method; in short: as §2
[38] = test system: Staphylococcus aureus; assay: Antimicrobial activity against methicillin-resistant Staphylococcus aureus isolate 25a after 24 hrs by agar plate dilution method in presence of oxacillin (1:1); in short: as §1
[39] = test system: Staphylococcus aureus; assay: Antimicrobial activity against methicillin-resistant Staphylococcus aureus isolate 9a after 24 hrs by agar plate dilution method in presence of oxacillin (1:1); in short: as §3
[40] = test system: Staphylococcus aureus; assay: Antimicrobial activity against methicillin-resistant Staphylococcus aureus isolate 21a after 24 hrs by agar plate dilution method in presence of oxacillin (1:1); in short: as §1

## Cc1ncc([N+](=O)[O-])n1CCn1cc(COc2c(Cl)cccc2Cl)nn1
[1]
  Activity: 5.85 log10CFU/ml
[2]
  MIC: 2 µg/mL
[3]
  MIC: 4 µg/mL (≈ 10.1 µM)
[4]
  MIC: 32 µg/mL (≈ 80.6 µM)
[5]
  MIC: 4 µg/mL (≈ 10.1 µM)
[6]
  Activity: 5.53 log10CFU/ml
[7]
  MIC: 1 µg/mL
[8]
  MIC: 64 µg/mL (≈ 161 µM)
[9]
  MIC: 4 µg/mL
[10]
  MIC: 1 µg/mL
[11]
  MIC: 4 µg/mL (≈ 10.1 µM)
[12]
  MIC: 1 µg/mL
[13]
  MIC: 4 µg/mL
[14]
  MIC: 4 µg/mL
[15]
  MIC: 4 µg/mL
[16]
  MIC: 32 µg/mL (≈ 80.6 µM)
[17]
  MIC: 4 µg/mL
[18]
  MIC: 64 µg/mL (≈ 161 µM)
[19]
  MIC: > 128 µg/mL
[20]
  Activity: 5.5 log10CFU/ml
[21]
  MIC: 4 µg/mL
[22]
  MIC: 16 µg/mL (≈ 40.3 µM)
[23]
  MIC: > 128 µg/mL
[24]
  MIC: 1 µg/mL
[25]
  MIC: 4 µg/mL (≈ 10.1 µM)
[26]
  MIC: 1 µg/mL
[27]
  MIC: 8 µg/mL
[28]
  MIC: 1 µg/mL
[29]
  MIC: 32 µg/mL (≈ 80.6 µM)
[30]
  MIC: > 128 µg/mL
[31]
  MIC: 2 µg/mL
[32]
  MIC: 4 µg/mL
[33]
  MIC: 1 µg/mL
[34]
  MIC: 64 µg/mL (≈ 161 µM)
[35]
  Activity: 4.52 log10CFU/ml
[36]
  MIC: > 128 µg/mL
[37]
  MIC: > 128 µg/mL
[38]
  MIC: 4 µg/mL
[39]
  MIC: 2 µg/mL
[40]
  MIC: 1 µg/mL
